# Data reported in ChEMBL document CHEMBL3244336, “Antitumor agents. 1. 1,4-Bis[(aminoalkyl)amino]-9,10-anthracenediones” (J Med Chem, 1979).
# Calls of active or inactive are those of the source.
# Assays:
# [1] = test system: P388; assay: Antitumor activity against mouse P388 cells allografted in mouse assessed as increase of median life span at 300 mg/kg, ip on day 1, 5 and 9 measured up to 60 days relative to control; assay type: functional; details: route intraperitoneal
# Procedure, shortened: (§1)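 BDF1 or CDF1 mice inoculated ip with ascitic P388 leukemia cells. Dosing ip on days 1, 5 and 9. Deaths recorded for 60 days; % increase in median life span over controls. "Cures" are survivors/total at 60 days.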
# [2] = test system: P388; assay: Antitumor activity against mouse P388 cells allografted in mouse assessed as disease cure at 300 mg/kg, ip on day 1, 5 and 9 measured up to 60 days; assay type: functional, organism-based; set-up: dose 300 mg/kg
# Procedure, shortened: (§2)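 BDF1 or CDF1 mice inoculated ip with ascitic P388 leukemia cells, dosed ip on days 1, 5 and 9. Deaths recorded for 60 days; "cures" taken as number of survivors/total at 60 days.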
# [3] = test system: B16; assay: Antitumor activity against mouse B16 cells allografted in BDF1 mouse assessed as increase of median life span at 50 mg/kg, ip on day 1 to 9 measured up to 80 days relative to control; assay type: functional; details: route intraperitoneal
# Procedure, shortened: (§3)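 BDF1 mice implanted ip with a homogenate from 0.05 g of B16 tumor. Test agent given ip on days 1-9. Deaths recorded for 80 days. Result is % increase in median life span over untreated controls. "Cures" are survivors/total at 80 days.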
# [4] = test system: B16; assay: Antitumor activity against mouse B16 cells allografted in BDF1 mouse assessed as disease cure at 50 mg/kg, ip on day 1 to 9 measured up to 80 days; assay type: functional, organism-based; set-up: dose 50 mg/kg
# Procedure, shortened: (§4)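 BDF1 mice implanted ip with homogenate from 0.05 g of B16 tumor, then dosed ip on days 1-9. Deaths recorded for 80 days; "cures" scored as survivors/total at 80 days.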
# [5] = test system: P388; assay: Antitumor activity against mouse P388 cells allografted in ip dosed mouse assessed as minimum effective dose administered as single dose; assay type: functional; details: read-out: MED
# Procedure, shortened: (§5)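 Drug given ip to P388 tumor-bearing mice, either once as a single dose or once each 4 days for three injections. Minimum effective dose defined as the dose giving 40% increase in life span over control, read from regression lines of log dose-response data.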
# [6] = test system: B16; assay: Antitumor activity against mouse B16 cells allografted in BDF1 mouse assessed as increase of median life span at 0.8 mg/kg, ip on day 1 to 9 measured up to 80 days relative to control; assay type: functional; details: route intraperitoneal; procedure, shortened: as §3
# [7] = test system: P388; assay: Antitumor activity against mouse P388 cells allografted in mouse assessed as increase of median life span at 1.6 mg/kg, ip on day 1, 5 and 9 measured up to 60 days relative to control; assay type: functional; details: route intraperitoneal; procedure, shortened: as §1
# [8] = test system: P388; assay: Antitumor activity against mouse P388 cells allografted in ip dosed mouse assessed as minimum effective dose administered as once each 4 days for 3 total injection; assay type: functional; details: 96 h, read-out: MED; procedure, shortened: as §5
# [9] = Toxicity in […] assessed as maximum tolerated dose administered as single dose; assay type: organism-based, P388; details: mouse, in vivo, ip
# [10] = Toxicity in […] assessed as maximum tolerated dose administered as once each 4 days for 3 total injection; assay type: organism-based, P388; details: mouse, in vivo, ip
# [11] = test system: P388; assay: Antitumor activity against mouse P388 cells allografted in ip dosed mouse assessed as dose providing 40% increase in life span administered as once each 4 days for 3 total injection; assay type: functional
# Procedure, shortened: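 P388 tumor-bearing mice dosed ip, either once as a single dose or once every 4 days for three injections. It was read from regression lines of log dose-response data.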
# [12] = Therapeutic index, ratio of MTD for mouse P388 cells allografted ip dosed mouse to MED for mouse P388 cells allografted in ip dosed mouse administered as single dose; assay type: organism-based; details: in vivo, read-out: TI
# Procedure, shortened: (§6)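 Therapeutic index is MTD/MED for ip dosing, either single or once every 4 days ×3. MTD is the 10% lethal dose in normal mice over 21 days. MED is the dose giving a 40% life-span increase in P388-bearing mice. Both come from log dose-response regression lines.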
# [13] = Therapeutic index, ratio of MTD for mouse P388 cells allografted ip dosed mouse to MED for mouse P388 cells allografted in ip dosed mouse administered as once each 4 days for 3 total injection; assay type: organism-based; details: in vivo, read-out: TI; procedure, shortened: as §6
# [14] = test system: L5178Y; assay: Ratio of adriamycin to compound for inhibition of RNA synthesis in mouse L5178Y cells; assay type: functional
# [15] = test system: L5178Y; assay: Ratio of adriamycin to compound for inhibition of DNA synthesis in mouse L5178Y cells; assay type: functional
# [16] = test system: P388; assay: Antitumor activity against mouse P388 cells allografted in mouse assessed as increase of median life span at 6.2 mg/kg, ip on day 1, 5 and 9 measured up to 60 days relative to control; assay type: functional; details: route intraperitoneal; procedure, shortened: as §1
# [17] = test system: P388; assay: Antitumor activity against mouse P388 cells allografted in mouse assessed as disease cure at 6.2 mg/kg, ip on day 1, 5 and 9 measured up to 60 days; assay type: functional, organism-based; set-up: dose 6.2 mg/kg; procedure, shortened: as §2
# [18] = test system: B16; assay: Antitumor activity against mouse B16 cells allografted in BDF1 mouse assessed as disease cure at 3.1 mg/kg, ip on day 1 to 9 measured up to 80 days; assay type: functional, organism-based; set-up: dose 3.1 mg/kg; procedure, shortened: as §4
# [19] = test system: B16; assay: Antitumor activity against mouse B16 cells allografted in BDF1 mouse assessed as increase of median life span at 3.1 mg/kg, ip on day 1 to 9 measured up to 80 days relative to control; assay type: functional; details: route intraperitoneal; procedure, shortened: as §3
# [20] = test system: P388; assay: Antitumor activity against mouse P388 cells allografted in mouse assessed as increase of median life span at 3.1 mg/kg, ip on day 1, 5 and 9 measured up to 60 days relative to control; assay type: functional; details: route intraperitoneal
# Procedure, shortened: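 BDF or CDF1 mice injected ip with ascitic leukemia cells, then dosed ip on days 1, 5 and 9. Deaths recorded for 60 days. Read-outs: percent increase in median life span over controls, and "cures" as survivors/total at 60 days.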
# [21] = test system: P388; assay: Antitumor activity against mouse P388 cells allografted in mouse assessed as increase of median life span at 250 mg/kg, ip on day 1, 5 and 9 measured up to 60 days relative to control; assay type: functional; details: route intraperitoneal; procedure, shortened: as §1
# [22] = test system: P388; assay: Antitumor activity against mouse P388 cells allografted in mouse assessed as disease cure at 250 mg/kg, ip on day 1, 5 and 9 measured up to 60 days; assay type: functional, organism-based; set-up: dose 250 mg/kg; procedure, shortened: as §2
# [23] = test system: Lewis lung carcinoma cell line; assay: Antitumor activity against mouse LLC cells subcutaneously implanted in mouse; assay type: functional, cell-based
# [24] = test system: Lewis lung carcinoma cell line; assay: Antitumor activity against mouse LLC cells intravenously implanted in mouse; assay type: functional, cell-based
# [25] = test system: P388; assay: Antitumor activity against mouse P388 cells allografted in mouse assessed as increase of median life span at 400 mg/kg, ip on day 1 to 9 measured up to 60 days relative to control; assay type: functional; details: route intraperitoneal
# Procedure, shortened: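 BDF1 or CDF1 mice inoculated ip with ascitic P388 leukemia cells. Dosing ip on days 1-9. Deaths followed for 60 days; % increase in median life span over controls.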
# [26] = test system: P388; assay: Antitumor activity against mouse P388 cells allografted in mouse assessed as disease cure at 400 mg/kg, ip on day 1 to 9 measured up to 60 days; assay type: functional, organism-based; set-up: dose 400 mg/kg
# Procedure, shortened: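 P388 ascitic leukemia cells given ip to BDF1 or CDF1 mice; ip dosing on days 1-9. Deaths followed for 60 days, cures expressed as survivors/total at 60 days.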
# [27] = test system: B16; assay: Antitumor activity against mouse B16 cells allografted in BDF1 mouse assessed as increase of median life span at 400 mg/kg, ip on day 1 to 9 measured up to 80 days relative to control; assay type: functional; details: route intraperitoneal; procedure, shortened: as §3
# [28] = test system: B16; assay: Antitumor activity against mouse B16 cells allografted in BDF1 mouse assessed as disease cure at 400 mg/kg, ip on day 1 to 9 measured up to 80 days; assay type: functional, organism-based; set-up: dose 400 mg/kg; procedure, shortened: as §4
# [29] = test system: P388; assay: Antitumor activity against mouse P388 cells allografted in mouse assessed as increase of median life span at 50 mg/kg, ip on day 1, 5 and 9 measured up to 60 days relative to control; assay type: functional; details: route intraperitoneal; procedure, shortened: as §1
# [30] = test system: P388; assay: Antitumor activity against mouse P388 cells allografted in mouse assessed as disease cure at 50 mg/kg, ip on day 1, 5 and 9 measured up to 60 days; assay type: functional, organism-based; set-up: dose 50 mg/kg; procedure, shortened: as §2
# [31] = test system: B16; assay: Antitumor activity against mouse B16 cells allografted in BDF1 mouse assessed as increase of median life span at 25 mg/kg, ip on day 1 to 9 measured up to 80 days relative to control; assay type: functional; details: route intraperitoneal; procedure, shortened: as §3
# [32] = test system: P388; assay: Antitumor activity against mouse P388 cells allografted in mouse assessed as increase of median life span at 5 mg/kg, ip on day 1, 5 and 9 measured up to 60 days relative to control; assay type: functional; details: route intraperitoneal; procedure, shortened: as §1
# [33] = test system: P388; assay: Antitumor activity against mouse P388 cells allografted in mouse assessed as increase of median life span at 12.5 mg/kg, ip on day 1, 5 and 9 measured up to 60 days relative to control; assay type: functional; details: route intraperitoneal; procedure, shortened: as §1
smiles,measurement,setting,value
O=C1c2c(O)ccc(O)c2C(=O)c2c(NCCN3CCCCC3)ccc(NCCN3CCCCC3)c21,ILS at 300 mg/kg,[1],40%
same,Activity,[2],inactive
same,ILS at 50 mg/kg,[3],0%
same,Activity,[4],inactive
Cl.Cl.O=C1c2c(O)ccc(O)c2C(=O)c2c(NCCNCCO)ccc(NCCNCCO)c21 [MITOXANTRONE HYDROCHLORIDE],minimal effective dose,[5],0.15 mg/kg
same,ILS at 0.8 mg/kg,[6],> 272%
same,ILS at 1.6 mg/kg,[7],> 500%
same,minimal effective dose,[8],0.023 mg/kg
same,MTD,[9],4.2 mg/kg
same,MTD at 96 h,[10],3.4 mg/kg
same,Activity,[11],300 mg/kg
same,selectivity ratio,[12],28
same,selectivity ratio at 96 h,[13],148
same,Ratio,[14],7
same,Ratio,[15],4
CNCCNc1ccc(NCCNC)c2c1C(=O)c1c(O)ccc(O)c1C2=O,ILS at 6.2 mg/kg,[16],118%
same,Activity,[17],inactive
same,Activity,[18],inactive
same,ILS at 3.1 mg/kg,[19],210%
NCCNc1ccc(NCCN)c2c1C(=O)c1c(O)ccc(O)c1C2=O,ILS at 3.1 mg/kg,[20],173%
O=C1c2ccccc2C(=O)c2c(NCCc3ccccn3)ccc(NCCc3ccccn3)c21,ILS at 250 mg/kg,[21],0%
same,Activity,[22],inactive
O=C1c2c(O)ccc(O)c2C(=O)c2c(NCCNCCO)ccc(NCCNCCO)c21,Activity,[23],inactive
same,Activity,[24],inactive
O=C1c2ccccc2C(=O)c2c(NCCN3CCOCC3)ccc(NCCN3CCOCC3)c21,ILS at 400 mg/kg,[25],119%
same,Activity,[26],inactive
same,ILS at 400 mg/kg,[27],33%
same,Activity,[28],inactive
CN(C)CCNc1ccc(NCCN(C)C)c2c1C(=O)c1ccc(O)c(O)c1C2=O,ILS at 50 mg/kg,[29],57%
same,Activity,[30],inactive
same,ILS at 25 mg/kg,[31],60%
COc1cccc2c1C(=O)c1c(O)c3c(c(O)c1C2=O)C[C@@](O)(C(=O)CO)C[C@@H]3O[C@H]1C[C@H](N)[C@H](O)[C@H](C)O1 [DOXORUBICIN],minimal effective dose,[5],0.35 mg/kg
same,ILS at 5 mg/kg,[32],159%
same,ILS at 0.8 mg/kg,[6],275%
same,minimal effective dose,[8],0.14 mg/kg
same,MTD,[9],13.1 mg/kg
same,MTD at 96 h,[10],2.7 mg/kg
CC(O)CNCCNc1ccc(NCCNCC(C)O)c2c1C(=O)c1c(O)ccc(O)c1C2=O (centres undefined),ILS at 12.5 mg/kg,[33],255%
same,ILS at 3.1 mg/kg,[19],240%
